In brackets after ≈: the same amount, converted by molar mass. Activity calls are given as the source filed them. The rule behind the calls is not given here.
Experiments:
Type in all cases: functional
Pseudomonas aeruginosa [1] = test: Antibacterial activity against Pseudomonas aeruginosa 100609 after 20 hrs by broth microdilution assay
In short: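 Broth microdilution in TSB per CLSI: a 5 × 10^5 CFU/ml inoculum (OD660 0.02) was added to serial twofold antibiotic dilutions. Plates were shaken at 37°C for 20 h. MIC was the lowest concentration with no visible growth, determined in triplicate.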

Pseudomonas aeruginosa [2] = test: FIC index, ratio of MIC for Pseudomonas aeruginosa 100609 in presence of 250 ug/ml polyethylenimine to MIC for Pseudomonas aeruginosa 100609
Pseudomonas aeruginosa [3] = test: Antibacterial activity against Pseudomonas aeruginosa 100609 assessed as reduction in bacterial count at 0.25 times MIC after 9 hrs by time-kill assay in presence of 250 ug/ml polyethylenimine relative to control
In short: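 Time-kill assay: TSB was seeded from a 17-h preculture to 5 × 10^7 CFU/ml (set by OD660). Antibiotic was at 25% of MIC, with PEI at a final 250 nM (legend gives 250 μg/ml). Controls were PEI alone, antibiotic alone and bacteria alone. Viable counts on LB agar were taken at 0, 1.5, 3, 6 and 9 h, in triplicate. Synergy was a ≥2.0 mean log10 CFU/ml drop versus antibiotic alone.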

Pseudomonas aeruginosa [4] = test: FIC index, ratio of MIC for Pseudomonas aeruginosa 25619 in presence of 250 ug/ml polyethylenimine to MIC for Pseudomonas aeruginosa 25619
In short: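 Checkerboard combination of PEI (mean MW 10 kDa) with antibiotic against P. aeruginosa ATCC 25619, in TSB inoculated at about 5 × 10^5 CFU/ml, run in triplicate. ΣFIC was derived from the combination; 0.5 to 2.0 is read as indifference and ≥4.0 as antagonism.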

[5] = Pseudomonas aeruginosa, 100609, 20 h

Row | Compound | MIC (Pseudomonas aeruginosa [1]; [5]) [µg/mL] | fractional inhibitory concentration index (FICI) (Pseudomonas aeruginosa [2]) | MIC (Pseudomonas aeruginosa [1]) [µg/mL] | Activity (Pseudomonas aeruginosa [3]) | fold change (FC) (Pseudomonas aeruginosa [3]) | fractional inhibitory concentration index (FICI) (Pseudomonas aeruginosa [4])
1 | CCN1CCN(C(=O)N[C@@H](C(=O)N[C@@H]2C(=O)N3[C@@H]2SC(C)(C)[C@@H]3C(=O)O)c2ccccc2)C(=O)C1=O [PIPERACILLIN] | 40 (≈ 77.3 µM) | – | – | – | – | –
2 | CCn1cc(C(=O)O)c(=O)c2cc(F)c(N3CCNCC3)cc21 [NORFLOXACIN] | 15 (≈ 47 µM) | 0.68 | – | – | – | –
3 | CN(C)[C@@H]1C(O)=C(C(N)=O)C(=O)[C@@]2(O)C(O)=C3C(=O)c4c(O)cccc4[C@@](C)(O)[C@H]3C[C@@H]12 [TETRACYCLINE] | 20 (≈ 45 µM) | 1 | – | – | – | –
4 | CC1(C)S[C@@H]2[C@H](NC(=O)C(C(=O)O)c3ccccc3)C(=O)N2[C@H]1C(=O)O (some centres undefined) [CARBENICILLIN] | 2240 (≈ 5920 µM) | – | – | – | – | –
5 | GENTAMICIN | – | 1.72 | 1120 | – | – | –
6 | POLYMYXIN B | – | 2.01 | 5 | inactive | – | –
7 | O=C(O)c1cn(C2CC2)c2cc(N3CCNCC3)c(F)cc2c1=O [CIPROFLOXACIN] | 30 (≈ 90.5 µM) | 1 | – | – | – | –
8 | CC[C@H]1OC(=O)[C@H](C)[C@@H](O[C@H]2C[C@@](C)(OC)[C@@H](O)[C@H](C)O2)[C@H](C)[C@@H](O[C@@H]2O[C@H](C)C[C@H](N(C)C)[C@H]2O)[C@](C)(O)C[C@@H](C)C(=O)[C@H](C)[C@@H](O)[C@]1(C)O [ERYTHROMYCIN] | 140 (≈ 191 µM) | 1 | – | – | – | –
9 | CO[C@H]1/C=C/O[C@@]2(C)Oc3c(C)c(O)c4c(O)c(c(/C=N/N5CCN(C)CC5)c(O)c4c3C2=O)NC(=O)/C(C)=C\C=C\[C@H](C)[C@H](O)[C@@H](C)[C@@H](O)[C@@H](C)[C@H](OC(C)=O)[C@@H]1C [RIFAMPIN] | 20 (≈ 24.3 µM) | 0.05 | – | – | 100000 | –
10 | CC(C)(O/N=C(\C(=O)N[C@@H]1C(=O)N2C(C(=O)[O-])=C(C[n+]3ccccc3)CS[C@H]12)c1csc(N)n1)C(=O)O [CEFTAZIDIME] | 400 (≈ 732 µM) | 0.04 | – | – | 100000 | 0.09
11 | O=C(N[C@H](CO)[C@H](O)c1ccc([N+](=O)[O-])cc1)C(Cl)Cl [CHLORAMPHENICOL] | 100 (≈ 309 µM) | 0.41 | – | – | 100000 | –
12 | CN[C@H](CC(C)C)C(=O)N[C@H]1C(=O)N[C@@H](CC(N)=O)C(=O)N[C@H]2C(=O)N[C@H]3C(=O)N[C@H](C(=O)N[C@H](C(=O)O)c4cc(O)cc(O)c4-c4cc3ccc4O)[C@H](O)c3ccc(c(Cl)c3)Oc3cc2cc(c3O[C@@H]2O[C@H](CO)[C@@H](O)[C@H](O)[C@H]2O[C@H]2C[C@](C)(N)[C@H](O)[C@H](C)O2)Oc2ccc(cc2Cl)[C@H]1O [VANCOMYCIN] | 1120 (≈ 773 µM) | 3.4 | – | inactive | – | –
13 | CC1(C)S[C@@H]2[C@H](NC(=O)[C@H](C(=O)O)c3ccsc3)C(=O)N2[C@H]1C(=O)O [TICARCILLIN] | 1120 (≈ 2910 µM) | – | – | – | – | –
14 | CC1(C)S[C@@H]2[C@H](NC(=O)[C@H](N)c3ccccc3)C(=O)N2[C@H]1C(=O)O [AMPICILLIN] | 2240 (≈ 6410 µM) | – | – | – | – | –
15 | NC[C@H]1O[C@H](O[C@H]2[C@H](O)[C@@H](O[C@H]3O[C@H](CO)[C@@H](O)[C@H](N)[C@H]3O)[C@H](N)C[C@@H]2N)[C@H](N)C[C@@H]1O [TOBRAMYCIN] | 50 (≈ 107 µM) | 4.81 | – | – | – | –
16 | CO/N=C(\C(=O)N[C@@H]1C(=O)N2C(C(=O)O)=C(COC(C)=O)CS[C@H]12)c1csc(N)n1 [CEFOTAXIME] | 960 (≈ 2110 µM) | 0.14 | – | – | – | –
17 | NC[C@@H]1O[C@@H](O[C@H]2[C@H](O)[C@@H](O[C@H]3O[C@H](CO)[C@@H](O)[C@H](N)[C@H]3O)[C@H](N)C[C@@H]2N)[C@@H](O)[C@H](O)[C@H]1O [KANAMYCIN A] | 1600 (≈ 3300 µM) | 1.21 | – | – | – | –
18 | CC1COc2c(N3CCN(C)CC3)c(F)cc3c(=O)c(C(=O)O)cn1c23 (centres undefined) [OFLOXACIN] | 10 (≈ 27.7 µM) | 1 | – | – | – | –
19 | CO[C@@H]1[C@@H](OC(N)=O)[C@@H](O)[C@H](Oc2ccc3c(O)c(NC(=O)c4ccc(O)c(CC=C(C)C)c4)c(=O)oc3c2C)OC1(C)C [NOVOBIOCIN] | 1600 (≈ 2610 µM) | 0.1 | – | – | 100000000 | 0.35
20 | COLISTIN | – | 2.01 | 5 | – | – | –
